High-throughput results: PubChem BioAssay, several laboratories
ABCG2 inh: human ABCG2 inhibition, ABCB1 as counter-screen. Q9UNQ0. IgMXP3 cells, JC-1 efflux, flow cytometry. inhibition, % at 6.6 µM. 190,000 tested, 0.1% active;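 active = inhibition above 80%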;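 note: 0% = DMSO and 100% = nicardipine control wells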
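test system = two drug-resistant human cell lines, ABCG2 and ABCB1 | amount = 3 million cells/mL final, two lines in 1:1 ratio | reagent = JC-1 transporter substrate | doses = one concentration, 6.6 µM final | incubation = 10 min at 25 °C | signal = flow cytometric JC-1 green MFI at 530 nm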
Efa HMGR inh: E. faecalis class II HMG-CoA reductase inhibition; purified E. faecalis HMGR, NADPH absorbance 340 nm kinetic; inhibition, % at 10 µM; 190,000 tested, 0.41% active; AID 1066;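 active = inhibition above a set limit, the median over all tested compounds plus 3 SD, cut at about 9.5% in these data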;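 note: enzyme runs in reverse so mevalonate oxidation gives rising NADPH absorbance; 0% = complete reaction with DMSO and 100% = background rate lacking mevalonate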
Diaphorase act: activates diaphorase or chemically reduces, flagging diaphorase assay artifacts. Diaphorase/resazurin coupled assay, resorufin fluorescence, 16 min; hits give high values; 1 = vehicle wells, 0 = NADH-free wells. activation factor at 20 µM. 190,000 tested, 0.005% active;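 active = diaphorase activity raised at least twofold by the compound at 20 µM; inactive = activation factor below 2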
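test system = bacterial diaphorase enzyme (C. kluyveri) | quantity = enzyme 0.07 U/mL final | reagent = NADH substrate 0.114 mM plus resazurin dye 0.1 mM, final | incubation = 16 min enzyme reaction, ambient temperature | buffer or medium = HEPES pH 7.4 buffer with MgCl2 and Tween 20 | signal = fluorescence of resorufin, 544 nm excitation, 590 nm emission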
ABCB1 block: blocks JC-1 efflux by human ABCB1 transporter; CCRF-Adr cells, flow cytometry; inhibition, % at 6.6 µM; 190,000 tested, 0.067% active; AID 1326; in the data active = inhibition above about 40%;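 note: 0% = vehicle and 100% = reference inhibitor; higher value means more JC-1 retained so stronger ABCB1 efflux block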
Diaphorase inh: inhibits diaphorase or chemically oxidizes, flagging diaphorase assay artifacts | inhibition, % at 20 µM | 190,000 tested, 0.69% active | diaphorase resazurin-to-resorufin fluorescence, NADH, 16 min; bacterial (C. kluyveri) enzyme, not human;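 active = primary screen inhibition at 20 µM above a set limit, cut at about 50% in these data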;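 note: plate controls were DMSO with full reaction for no effect and wells lacking NADH for full effect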
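Assay system: diaphorase enzyme from Clostridium kluyveri. Quantity: enzyme working solution with 0.14 U/mL diaphorase. Schedule: reaction incubation of 16 min at room temperature. Technique: resorufin fluorescence, excitation 544 nm, emission 590 nm. Controls: No-NADH positive control and DMSO neutral control.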
p47phox inh: inhibitors of human p47phox binding. p47phox/p22phox peptide binding, fluorescence polarization, 2 h. 220,000 tested, 0.53% active. P14598. AID 1274. inhibition, % at 24.7 µM;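 active = inhibition above about 30%, limit read from the data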;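 note: 0% = p47phox with labelled peptide and 100% = labelled peptide alone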
ABCB1 single pt: inhibits human ABCB1 efflux, confirmed at single point. shares compounds with ABCG2 inh. inhibition, % at 6.6 µM. 270 tested, 7% active. CCRF-Adr cells, JC-1 efflux, flow cytometry;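 active = inhibition of pump activity above 50%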;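 note: 0% = DMSO and 100% = nicardipine full pump inhibition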
ABCG2 single pt: confirmation of human ABCG2 transporter inhibitors, ABCB1 counter-screen | shares compounds with ABCG2 inh | IgMXP3 cells, JC-1 efflux, flow cytometry | inhibition, % at 6.6 µM | 270 tested, 6% active | AID 1453;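 active = inhibition above 50%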;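 note: 0% = DMSO wells and 100% = nicardipine pump inhibitor wells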
IgMXP3 autofluor: counter-screen for ABCG2 inhibitors: compound fluorescence in IgMXP3 cells; AID 1480; fluorescence at 6.6 µM; compound autofluorescence 488/530 nm, flow; hits give high values; shares compounds with ABCG2 inh; 270 tested, 30% active;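 active = fluorescence in ABCG2-expressing cells above the plate's control-well mean plus 3 SD, cut at about 15 in these data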;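 note: median cell fluorescence with compound minus that of DMSO-treated control cells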
CCRF autofluor: counter-screen for ABCB1 inhibitors: compound fluorescence in CCRF-Adr cells. shares compounds with ABCG2 inh. compound autofluorescence 488/530 nm, flow cytometry; hits give high values. fluorescence at 6.6 µM. 270 tested, 30% active. AID 1483;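 active = fluorescence beyond the plate control mean plus 3 SD, with a fluorescence-to-maximum score over 2, cut at about 25 in these data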
Starred values were filed as active, the others as inactive; · = no result shown; + = active, no number; ! = not active in a repeat. Sampled rows, rich in hits. Any-hit rate of the full collection: about 1.6%.

SMILES | ABCG2 inh | Efa HMGR inh | Diaphorase act | ABCB1 block | Diaphorase inh | p47phox inh | others
CCOc1ccc(NC(=O)CC2Nc3ccccc3NC2=O)cc1 (stereo unspecified) | -2 | -5 | 0.9 | -1 | 11 | -1
COc1cccc(C2C(C(=O)Nc3nc4ccccc4s3)=C(C)NC3=C2C(=O)CC(C)(C)C3)c1OC (stereo unspecified) | 6 | -6 | 1.1 | 45* | -14 | -15 | ABCB1 single pt=59*;ABCG2 single pt=12;IgMXP3 autofluor=29*;CCRF autofluor=4.3
Cc1cc(C)c(C(=O)COC(=O)CCNS(=O)(=O)c2c(Cl)cccc2Cl)cc1C | 97* | -5 | 0.9 | 3 | 14 | -28 | ABCB1 single pt=10;ABCG2 single pt=47;IgMXP3 autofluor=-1.8;CCRF autofluor=-4.9
CCOc1ccc(OCc2ccc(C(=O)OCc3ccccn3)o2)cc1 | 87* | -1 | 1 | 3 | -3 | -13 | ABCB1 single pt=0;ABCG2 single pt=26;IgMXP3 autofluor=0.46;CCRF autofluor=-2.7
C[C@@H]1O[C@@H](Oc2c(-c3cc(O)c(O)c(O)c3)oc3cc(O)cc(O)c3c2=O)[C@H](O)[C@H](O)[C@H]1O | 4 | 5 | 0.3 | 0 | 71* | -11
Cc1cc(NC(=O)CN2CCCCC2)n(-c2ccccc2)n1 | · | · | · | · | · | -2
CC1=C(C(=O)OCc2ccc3c(c2)OCO3)C(c2ccccc2)NC(=O)N1 (stereo unspecified) | 1 | 6 | 0.7 | 1 | 28 | -16
CCOC(=O)c1cccc(NC(=O)c2cnc3ccccc3n2)c1 | 91* | -2 | 0.9 | 3 | 14 | -13 | ABCB1 single pt=2;ABCG2 single pt=68*;IgMXP3 autofluor=-0.59;CCRF autofluor=-4.4
CCN(CC)C(=O)CSc1nc(OC)cc(=O)[nH]1 | 9 | -1 | 0.9 | 1 | 12 | -2
CCOc1nc(NCCO)nc(Nc2ccc([N+](=O)[O-])cc2)n1 | 68 | -1 | 0.9 | 2 | 10 | -10 | ABCB1 single pt=-1;ABCG2 single pt=34;IgMXP3 autofluor=-1.4;CCRF autofluor=-0.59
CCOc1ccc(OCC)c(NC(=O)CN2CCN(c3cccc(C)c3)CC2)c1 | 74 | 0 | 0.7 | 3 | 33 | -5 | ABCB1 single pt=10;ABCG2 single pt=30;IgMXP3 autofluor=1.7;CCRF autofluor=4.5
CN1CCc2c(C#N)c(N3CCCCC3)nc(NCc3ccccc3)c2C1 | 2 | 0 | 0.8 | 1 | 17 | -4
CN(C)c1ccc(-c2noc(C3CCN(S(=O)(=O)c4cccc(Cl)c4)CC3)n2)cc1 | 42 | 0 | 0.8 | 4 | 19 | -13
CCN1C(=O)/C(=C/c2ccc(N3CCCC3)cc2)NC1=S | 79 | -5 | 0.8 | 23 | 15 | -158 | ABCB1 single pt=19;ABCG2 single pt=7;IgMXP3 autofluor=20*;CCRF autofluor=44*
CCc1nc2c(sc3nc4c(cc32)COC(C)(C)C4)c(=O)n1Cc1ccccc1 | 6 | 2 | 0.9 | 1 | 10 | -1
Cc1ccc(CNC(=O)CCc2c(C)nc3ncnn3c2C)cc1 | 3 | -11 | 0.9 | 1 | 8 | -274
O=C(NCCCc1ccccc1)Nc1cccc(Cl)c1 | 94* | -4 | 0.9 | 0 | 12 | -2 | ABCB1 single pt=2;ABCG2 single pt=21;IgMXP3 autofluor=-0.04;CCRF autofluor=-1.7
Cc1cc(C)nc(SCc2ccc(C(=O)NNC(=O)Nc3cccc(Cl)c3)cc2)n1 | -2 | 2 | 0.9 | 0 | 8 | 32*
COCCn1c(SCc2csc(-c3ccccc3)n2)nc2ccccc21 | 80 | 1 | 0.9 | 3 | 9 | 2 | ABCB1 single pt=-13;ABCG2 single pt=5;IgMXP3 autofluor=15*;CCRF autofluor=72*
CCOC(=O)c1c(C)nc(SC)c(C#N)c1-c1ccccc1 | 85* | -4 | 0.9 | 0 | 7 | 5 | ABCB1 single pt=1;ABCG2 single pt=13;IgMXP3 autofluor=-0.29;CCRF autofluor=0.56
CCCn1c(SCC(=O)N2c3ccccc3Sc3ccccc32)nc2c1c(=O)n(C)c(=O)n2C | 43 | -8 | 0.8 | 19 | 16 | -5
c1ccc(-c2noc(-c3ccc4ccccc4c3)n2)nc1 | 2 | -3 | 0.9 | 1 | 10 | -29
O=C(CSC(=S)N1CCCC1)c1cc(Br)cc(Br)c1O | -2 | -4 | 0.6 | 0 | 35 | -47
O=c1cc2oc3cc(O)c(O)cc3c(-c3ccccc3O)c-2cc1O | · | · | · | · | · | -298
CCCNC(=O)Cn1c(=O)/c(=C\c2ccc(-c3ccc([N+](=O)[O-])cc3)o2)s/c1=C\C(=O)C(C)(C)C | 159* | -2 | 1 | 129* | 3 | -32 | ABCB1 single pt=-90;ABCG2 single pt=-116;IgMXP3 autofluor=524*;CCRF autofluor=441*
SMILES | ABCG2 inh | Efa HMGR inh | Diaphorase act | ABCB1 block | Diaphorase inh | p47phox inh | others
COc1ccc(O)c(N)c1 | -1 | -1 | 0.4 | 0 | 62* | 43*
N#C/C(=C/c1ccc(N2CCCCC2)o1)C(=O)Nc1ccc2ccccc2c1 | + | -3 | 0.8 | 134* | 22 | -30 | ABCB1 single pt=-144;ABCG2 single pt=-90;IgMXP3 autofluor=397*;CCRF autofluor=624*
O=C(Cc1ccccc1)Nc1cc(Cl)ccc1Sc1ccccc1 | 89* | 0 | 0.8 | 5 | 18 | 2 | ABCB1 single pt=4;ABCG2 single pt=8;IgMXP3 autofluor=-1.7;CCRF autofluor=4.7
Cc1ccc2[nH]c(=O)c3cc(C(=O)N(CCCOC(C)C)Cc4ccco4)sc3c2c1 | -1 | -6 | 0.6 | 1 | 44 | -21
O=C(NCC1OCCc2ccccc21)c1ccc(NC(=O)c2ccc(Cl)cc2Cl)cc1 (stereo unspecified) | 111* | -5 | 1 | 95* | 5 | 3 | ABCB1 single pt=6;ABCG2 single pt=43;IgMXP3 autofluor=1.7;CCRF autofluor=-1.3
N#C/C(=C/c1ccc(N2CCCCC2)o1)C(=O)Nc1ccc(Cl)cc1 | 82* | · | 0.8 | 45* | 18 | 19 | ABCB1 single pt=-48;ABCG2 single pt=-66;IgMXP3 autofluor=171*;CCRF autofluor=118*
Cc1ccc(NC(=O)Nc2ccccc2)cc1[N+](=O)[O-] | 95* | -6 | 0.8 | 17 | 17 | -19 | ABCB1 single pt=2;ABCG2 single pt=26;IgMXP3 autofluor=-0.99;CCRF autofluor=-2.1
COCC(=O)N1CCC(n2nnc3cc(C(F)(F)F)ccc32)CC1 | 2 | -1 | 0.9 | 1 | 8 | 2
CC12COC3(C(=O)Nc4ccc([N+](=O)[O-])cc4)CC1CCC32C (stereo unspecified) | 112* | -3 | 1 | 3 | -4 | -23 | ABCB1 single pt=3;ABCG2 single pt=40;IgMXP3 autofluor=-2.3;CCRF autofluor=-4.5
COC(=O)c1cc(NC(=O)c2cccc(Cl)c2)c(=O)oc1/C=C/Nc1cc(C)cc(C)c1 | 135* | -11 | 0.9 | 138* | 11 | -236 | ABCB1 single pt=0;ABCG2 single pt=-183;IgMXP3 autofluor=503*;CCRF autofluor=612*
CCCCN(CC)c1nc(N)c2c(N)nc(OCC)cc2c1C#N | 78 | -2 | 0.6 | 4 | 36 | -22 | ABCB1 single pt=9;ABCG2 single pt=33;IgMXP3 autofluor=-0.14;CCRF autofluor=-2.6
O=C(CCOc1ccc(F)cc1)Nc1nccs1 | · | · | · | · | · | 1
Cc1ccc2[nH]c3c(c2c1)CN(C(=O)CN1c2ccc(F)cc2CCC1C)CC3 (stereo unspecified) | 2 | -1 | 0.7 | 1 | 32 | 196*
